# From PubChem BioAssay
# A selection: hits, their analogues and other compounds. The true share with any hit is near 3%.
# UBC13 polyUb – blocks human UBC13 polyubiquitin chain formation. P61088. TR-FRET. inhibition, % at 20 µM. actives 0.47% (n = 330,000); in the data active = inhibition above about 45%, passing the limit was not always enough
# SENP8 block-1 – blocks the human protease SENP8; actives 1.2% (n = 330,000); AID 2540; inhibition, % at 10 µM; Q96LD8; purified SENP8, Z-RLRGG-aminoluciferin cleavage, luminescence; in the data active = inhibition above about 50%
# Apaf-1 inh – human Apaf-1 inhibition | O14727 | reconstituted apoptosome caspase-3 activity, DEVD-Rh110 fluorescence | inhibition, % at 20 µM | actives 0.71% (n = 330,000) | AID 489030; active = inhibition of at least 40% at 20 µM;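 note: plate controls were DMSO wells for no effect and DEVD-CHO caspase inhibitor wells for full effect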
#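 Medium: Hepes buffer, pH 7.5 / System: biochemical Apaf-1 apoptosome reconstitution / Measured by: Rh110 fluorescence, excitation 480 nm, emission 540 nm / Times: compound with Apaf-1, dATP, procaspase-3 30 min, then 50 min reaction, room temperature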
# SENP7 block – SENP7 protease inhibition. Q9BQF6. recombinant SENP7, Z-RLRGG-aminoluciferin luminescence, 40 min. inhibition, % at 5 µM. actives 1.5% (n = 330,000). AID 434973;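 active = inhibition above about 50% at the single test dose, limit read from the data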;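 note: plate controls were DMSO with enzyme for no effect and no enzyme buffer wells for full effect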
# SENP6 block – blocks the human protease SENP6; Recombinant SENP6 catalytic domain, aminoluciferin luminescence; inhibition, % at 10 µM; actives 1.8% (n = 330,000);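 active = inhibition above about 50% at the single tested dose, limit read from the data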;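 note: plate controls were DMSO wells with enzyme for no effect and DMSO wells lacking enzyme for full effect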
# Target sequence (Q9GZR1 628-1112 limits assumed): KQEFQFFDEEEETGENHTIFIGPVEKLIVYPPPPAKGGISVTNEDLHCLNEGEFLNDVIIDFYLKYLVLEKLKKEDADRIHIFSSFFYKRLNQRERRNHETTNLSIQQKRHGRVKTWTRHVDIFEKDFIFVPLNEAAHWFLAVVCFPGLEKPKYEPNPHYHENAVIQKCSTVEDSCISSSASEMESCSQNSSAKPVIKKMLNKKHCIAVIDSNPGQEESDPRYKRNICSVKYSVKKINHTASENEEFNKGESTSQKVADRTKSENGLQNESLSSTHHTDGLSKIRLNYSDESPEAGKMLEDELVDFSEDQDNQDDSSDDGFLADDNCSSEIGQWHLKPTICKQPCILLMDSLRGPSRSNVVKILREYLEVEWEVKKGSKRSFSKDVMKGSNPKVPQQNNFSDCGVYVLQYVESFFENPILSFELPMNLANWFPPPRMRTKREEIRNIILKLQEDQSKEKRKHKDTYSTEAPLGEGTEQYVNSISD
# SENP8 block-2 – SENP8 (human) protease inhibition. recombinant SENP8, Nedd8 substrate fluorescence. inhibition, % at 20 µM. actives 0.64% (n = 360,000); in the data active = inhibition mostly above about 40%, no sharp cut-off; inactive = mostly below about 27%
# * marks the source's active call; other numbers are inactive results; i = inactive; . = not tested or not shown.
SMILES,UBC13 polyUb,SENP8 block-1,Apaf-1 inh,SENP7 block,SENP6 block,SENP8 block-2
CCCCCCn1c(O)c(/C=C2\C=NN=C2c2ccccc2)sc1=S,-10,-5,20,-2,-5,42*
COc1ccc(-c2ccc(C(=O)NCCc3ccccc3)c3occc23)c(C)c1,.,.,.,.,.,-219
COC1=C(Br)C(=O)c2nc(C)ccc2C1=O,.,.,.,.,.,86*
CN1CCN(C2CN(Cc3cn(Cc4ccc(F)cc4)nn3)S(=O)(=O)C2)CC1 (stereo not given),.,.,.,.,.,10
COc1cccc(-c2noc(-c3ccc(Br)o3)n2)c1,23,57*,1,73*,2,13
Brc1ccc(N=Nc2ccc3ccccc3n2)cc1,-8,96*,1,100*,97*,29
COc1ccc(N=C2S/C(=C\c3cc(C)n(C)c3C)C(=O)N2C)cc1,-2,5,13,3,12,22
CS(=O)(=O)N1CCN(c2nc3ccc(Cl)cc3s2)CC1,0,9,-26,0,-14,26
COC1=C(N)C(=O)c2nc(-c3nc(C(=O)O)c(C)c(-c4ccc(OC)c(OC)c4O)c3N)ccc2C1=O,-309,82*,84*,67*,80*,.
CC1(C(=O)N2Cc3ccccc3C2)CCN1C(=O)Cc1ccccc1 (stereo not given),.,.,.,.,.,7
c1ccc(COc2ccc(-c3cc4nc(NCCCn5ccnc5)ccn4n3)cc2)cc1,.,.,.,.,.,i
CCOc1ccc(N=Cc2ccc([N+](=O)[O-])cc2)c(O)c1,.,.,.,.,.,41*
COCCn1c(C)cc(C(=O)CSc2nc3ccccc3o2)c1C,0,-14,10,7,-26,18
O=C(O)c1ccc(N/N=C/C=C/c2ccccc2)cc1,10,95*,-11,92*,98*,-216
CC(=O)Nc1ccc(SCC(=O)O)cc1,-1,-12,3,-6,-7,4
O=C1Nc2cnc(Cl)nc2Nc2ccccc21,.,.,.,.,.,5
CO/N=C/C(=N\Nc1ccc(OC)cc1)C(=O)c1ccc(OC)cc1,-7,-1,7,1,0,51*
COc1ccc(C(C)(O)c2nc(-c3ccc(OC)nc3)cs2)cc1 (stereo not given),.,.,.,.,.,-1
CCc1nc2c(OCc3cc(Cl)cc(Cl)c3)cccn2c1N(C)C(=O)c1ccc(OC)cc1,.,.,.,.,.,16
O=C1/C(=N\S(=O)(=O)c2cccs2)C([n+]2ccccc2)=C([O-])c2ccccc21,-89,39,27,41,69*,105*
COc1ccc(C2C(=O)c3ccccc3C2=O)cc1OC,-23,1,-17,4,16,-2
CN(CCCN1c2ccccc2CCc2ccccc21)CC(=O)c1ccc(Cl)cc1,39,-13,44*,12,-10,.
C=CCn1c(C)cc(C2=NNC(=NC(C)(C)C)SC2)c1C,10,51*,6,9,83*,-4
Cc1ccc2nc(NC(=O)Cc3cccs3)sc2c1,-4,36,12,54*,63*,-1
CC1(C(=O)NS(=O)(=O)c2ccc(F)cc2F)CCN1C(=O)C/C=C/c1ccccc1 (stereo not given),.,.,.,.,.,14
SMILES,UBC13 polyUb,SENP8 block-1,Apaf-1 inh,SENP7 block,SENP6 block,SENP8 block-2
Cc1ccccc1/C=C/c1nc2ccccc2c(=O)[nH]1,2,69*,-5,86*,12,-71
CCOc1cc(CNc2ccc(N(C)C)cc2)cc(Br)c1OCC(=O)NC(C)(C)C,-8,8,44*,31,8,11
CC(NC(=O)C1CCN(Cc2ccc(Oc3ccccc3)cc2)CC1)c1cccc2ccccc12 (stereo not given),.,.,.,.,.,14
CSc1ccc(NC(=O)Nc2ccccc2C(N)=O)cc1,2,92*,0,95*,97*,-72
CCCCN(Cc1ccccc1)c1ncnc2nc[nH]c12,47*,1,12,-4,-12,11
CC(=O)Nc1cccc(-c2csc(C(O)c3cccc(Cl)c3)n2)c1 (stereo not given),.,.,.,.,.,0
Oc1ccc(C=Nc2ccccc2-c2nc3ccccc3[nH]2)c(O)c1,7,-10,-6,5,-19,-276
CCN(CC)CCNC(=O)c1ccc2c(c1NCCO)C(=O)c1ccccc1C2=O,-267,24,54*,37,37,88*
O=C(N/N=C/c1ccncc1)c1cccc(S(=O)(=O)N2CCCC2)c1,1,5,-1,2,-3,16
CC(C)c1ccc(OCc2ccc(C(=O)O)o2)cc1,-4,87*,5,77*,95*,-21
COC(=O)C[C@@H]1OC[C@H](CO)N1S(=O)(=O)c1ccc(C)cc1,.,.,.,.,.,20
CCCc1nc2c3ccccc3ccn2c1Cc1cccc(F)c1,.,.,.,.,.,-72
Cc1ccc(-n2nnnc2SCC(=O)N2CCc3ccccc3C2)cc1,-12,14,38,10,12,41*
CC(=O)c1ccc(N=Nc2c(C)[nH]n(-c3ccccc3)c2=O)cc1,-34,-1,-3,2,-6,48*
CC1=NC(=O)C(N=Nc2ccccc2C(=O)O)N1c1ccccc1 (stereo not given),-54,-2,23,4,-7,48*
CCOC(=O)[C@]12CCCC=C1N(Cc1ccccc1)C(=O)[C@H](CC(=O)N1CCC(c3ccccc3)CC1)C2,.,.,.,.,.,16
COc1cccc2cc(-c3ccnc(N)n3)oc12,3,21,-15,53*,15,-436
O=C(CCN1C(=O)/C(=C\C=C\c2ccccc2)SC1=S)Nc1ccc(C(=O)O)cc1,-15,60*,19,18,59*,16
C[C@@H]1Cc2c(O)c(O)cc(O)c2C(=O)O1,5,3,13,1,-2,44*
CS(=O)(=O)c1cnc2c(-c3ccc(F)cc3)cnn2c1N,10,-7,-1,3,-5,-22
COc1ccccc1C1N=C(c2ccccc2C)NO1 (stereo not given),2,75*,8,78*,83*,25
CN(CC(=O)NCc1cccs1)CC(=O)Nc1ccccc1Cl,.,.,.,.,.,16
Fc1ccccc1-c1nc2ccccc2[nH]1,4,63*,-5,76*,74*,-49
CCc1c(C2CC2)ncn1Cc1cccc(-c2ccccc2)c1,.,.,.,.,.,17
Fc1ccc(Cn2ccc(-c3cnc(-c4ccccc4)s3)n2)cc1,8,-8,14,21,12,-491
